Source: ChEMBL document CHEMBL4627400, “Discovery of Dihydropyrrolo[1,2-a]pyrazin-3(4H)-one-Based Second-Generation GluN2C- and GluN2D-Selective Positive Allosteric Modulators (PAMs) of the N-Methyl-d-Aspartate (NMDA) Receptor” (J Med Chem, 2020)
In brackets after ≈: the same amount, converted by molar mass.

Legend:
[1] = Aqueous solubility of the compound at pH 7.4 after 30 mins by nephelometric analysis; type: physicochemical; details: buffer
[2] = target: T1, Glutamate NMDA receptor; Grin1/Grin2c (Rattus norvegicus) (UniProt P35439+Q00961); test: Positive allosteric modulation of recombinant rat GluN1a/GluN2C receptor expressed in Xenopus laevis oocytes assessed as increase in glycine/L-glutamate-induced channel current at 30 uM by two-electrode voltage clamp method relative to control; type: cell-based
Procedure, shortened: (§1)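 Oocytes expressing rat GluN1/GluN2C or GluN2D, held at −40 mV in HEPES-buffered Ba2+ solution, pH 7.4, 23 °C. Current given as percent of agonist-alone response. Doubling concentration is the concentration giving 2-fold response; reported as […] log. 6–19 oocytes from 2–3 frogs.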

[3] = target: T2, Ionotropic glutamate receptor NMDA 1/2D (Rattus norvegicus) (UniProt P35439+Q62645); test: Positive allosteric modulation of recombinant rat GluN1a/GluN2D receptor expressed in Xenopus laevis oocytes assessed as increase in glycine/L-glutamate-induced channel current at 30 uM by two-electrode voltage clamp method relative to control; type: cell-based
Procedure, shortened: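 Oocytes expressing rat GluN1/GluN2C or GluN2D, held at −40 mV in HEPES-buffered Ba2+ solution, pH 7.4, 23 °C. […] Current given as percent of agonist-alone response. […] Doubling concentration is the concentration giving 2-fold response; reported as […] log. 6–19 oocytes from 2–3 frogs.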

[4] = Cmax in C57Bl/6 mouse at 10 mg/kg, ip by LC/MS/MS analysis; type: ADME, organism-based; parameters: dose 10 mg/kg, route intraperitoneal; details: in vivo
Procedure, shortened: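 Male fed C57BL/6 mice, 6–8 weeks, given 10 mg/kg i.p. (1 mg/mL, 10 mL/kg) in 50% PEG400/water. […] Samples protein-precipitated with acetonitrile, brain homogenised 1:4 in water, quantified by LC-MS/MS with verapamil internal standard.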

[5] = Half life in C57Bl/6 mouse at 10 mg/kg, ip by LC/MS/MS analysis; type: ADME, organism-based; details: in vivo
Procedure, shortened: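 Male, fed C57BL/6 mice (6–8 weeks) got a single i.p. dose of 10 mg/kg (1 mg/mL) in 50% PEG400/water. […] Brain was homogenized 1:4 in water. Samples were acetonitrile-precipitated and measured by LC-MS/MS against a verapamil internal standard. Brain:plasma was reported from AUClast.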

[6] = Drug level in C57Bl/6 mouse brain at 10 mg/kg, ip measured at 0.25 hrs by LC/MS/MS analysis; type: ADME, organism-based; details: read-out: Drug uptake
Procedure, shortened: (§2)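 Fed male mice, 6–8 weeks old, n = 15, 3 per time point. Dosed ip at 10 mg/kg (1 mg/mL) in 50% PEG400/water. […] Brain homogenized 1:4 in water. Samples acetonitrile-precipitated and quantified by LC-MS/MS with verapamil as internal standard.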

[7] = Drug level in C57Bl/6 mouse plasma at 10 mg/kg, ip measured at 0.25 hrs by LC/MS/MS analysis; type: ADME, organism-based; procedure, shortened: as §2
[8] = Protein binding in rat plasma at 1 uM measured after 60 mins by equilibrium dialysis based LC/MS/MS analysis; type: ADME, cell-free; details: read-out: PPB (converted)
[9] = target: T3, Glutamate NMDA receptor; Grin1/Grin2a (Rattus norvegicus, UniProt P35439+Q00959); test: Positive allosteric modulation of recombinant rat GluN1a/GluN2A receptor expressed in Xenopus laevis oocytes assessed as increase in glycine/L-glutamate-induced channel current at 10 to 30 uM by two-electrode voltage clamp method relative to control; type: cell-based
Procedure, shortened: (§3)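 TEVC at −40 mV, 23 °C, in 90 NaCl/1 KCl/0.5 BaCl/0.005 EDTA/10 HEPES (mM), pH 7.4. Oocytes expressed rat GluN1/GluN2A or GluN1/GluN2B. […] Some GluN2A oocytes were BAPTA-loaded. 4–17 oocytes from 1–3 frogs.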

[10] = target: T4, Glutamate NMDA receptor; Grin1/Grin2b (Rattus norvegicus, UniProt P35439+Q00960); test: Positive allosteric modulation of recombinant rat GluN1a/GluN2B receptor expressed in Xenopus laevis oocytes assessed as increase in glycine/L-glutamate-induced channel current at 10 to 30 uM by two-electrode voltage clamp method relative to control; type: cell-based; procedure, shortened: as §3
[11] = target: Glutamate NMDA receptor; Grin1/Grin2c (Rattus norvegicus, UniProt P35439+Q00961)
[12] = target: Ionotropic glutamate receptor NMDA 1/2D (Rattus norvegicus, UniProt P35439+Q62645)
[13] = target: T3, Glutamate NMDA receptor; Grin1/Grin2a; test: Positive allosteric modulation of recombinant rat GluN1a/GluN2A receptor expressed in Xenopus laevis oocytes assessed as change in 30 to 100 uM glycine/3 uM L-glutamate-induced channel current at 30 uM by two-electrode voltage clamp method (reference value: 46 +/- 5%); type: cell-based
[14] = target: T4, Glutamate NMDA receptor; Grin1/Grin2b; test: Positive allosteric modulation of recombinant rat GluN1a/GluN2B receptor expressed in Xenopus laevis oocytes assessed as change in 30 to 100 uM glycine/3 uM L-glutamate-induced channel current at 30 uM by two-electrode voltage clamp method (reference value: 79 +/- 1%); type: cell-based; details: read-out: %max
[15] = target: T1, Glutamate NMDA receptor; Grin1/Grin2c (Rattus norvegicus); test: Positive allosteric modulation of recombinant rat GluN1a/GluN2C receptor expressed in Xenopus laevis oocytes assessed as change in […]/0.3 uM L-glutamate-induced channel current at 30 uM by two-electrode voltage clamp method (reference value: 19 +/- 3%); type: cell-based
Procedure, shortened: (§4)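 Oocytes expressing rat GluN1/GluN2C or GluN1/GluN2D, TEVC at −40 mV, pH 7.4, 23 °C. […] 30 μM glycine in all solutions per footnote. Vehicle versus drug compared by paired t-test; mean ± SEM.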

[16] = target: T2, Ionotropic glutamate receptor NMDA 1/2D (Rattus norvegicus); test: Positive allosteric modulation of recombinant rat GluN1a/GluN2D receptor expressed in Xenopus laevis oocytes assessed as change in […]/0.3 uM L-glutamate-induced channel current at 30 uM by two-electrode voltage clamp method (reference value: 29 +/- 2%); type: cell-based; procedure, shortened: as §4
[17] = target: T2, Ionotropic glutamate receptor NMDA 1/2D (Rattus norvegicus); test: Positive allosteric modulation of recombinant rat GluN1a/GluN2D receptor expressed in Xenopus laevis oocytes assessed as increase in 10 uM glycine/L-glutamate-induced channel current at 30 uM in presence of NMDAR antagonist DL-APV by two-electrode voltage clamp method relative to control; type: cell-based
Procedure, shortened: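 GluN1/GluN2D oocytes, TEVC at −40 mV. 30 μM compound applied with 10 μM glycine plus 50 μM DL-APV (glutamate-site antagonist).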

[18] = target: T2, Ionotropic glutamate receptor NMDA 1/2D (Rattus norvegicus); test: Positive allosteric modulation of recombinant rat GluN1a/GluN2D receptor expressed in Xenopus laevis oocytes assessed as increase in glycine/10 uM L-glutamate-induced channel current at 30 uM in presence of NMDAR antagonist 7-CKA by two-electrode voltage clamp method relative to control; type: cell-based
[19] = target: T1, Glutamate NMDA receptor; Grin1/Grin2c (Rattus norvegicus); test: Positive allosteric modulation of recombinant rat GluN1a/GluN2C receptor expressed in Xenopus laevis oocytes assessed as increase in glycine/L-glutamate-induced channel current by measuring log of doubling concentration by two-electrode voltage clamp method; type: cell-based; procedure, shortened: as §1
[20] = target: T3, Glutamate NMDA receptor; Grin1/Grin2a; test: Positive allosteric modulation of recombinant rat GluN1a/GluN2A receptor expressed in Xenopus laevis oocytes assessed as change in 30 uM glycine/3 uM L-glutamate-induced channel current at 30 uM by two-electrode voltage clamp method (reference value: 40 +/- 4%); type: cell-based
[21] = target: T4, Glutamate NMDA receptor; Grin1/Grin2b; test: Positive allosteric modulation of recombinant rat GluN1a/GluN2B receptor expressed in Xenopus laevis oocytes assessed as change in 30 uM glycine/3 uM L-glutamate-induced channel current at 30 uM by two-electrode voltage clamp method (reference value: 84 +/- 1%); type: cell-based; details: read-out: %max
[22] = target: T1, Glutamate NMDA receptor; Grin1/Grin2c (Rattus norvegicus); test: Positive allosteric modulation of recombinant rat GluN1a/GluN2C receptor expressed in Xenopus laevis oocytes assessed as change in 30 uM glycine/0.5 uM L-glutamate-induced channel current at 30 uM by two-electrode voltage clamp method (reference value: 54 +/- 1%); type: cell-based; procedure, shortened: as §4
[23] = target: T2, Ionotropic glutamate receptor NMDA 1/2D (Rattus norvegicus); test: Positive allosteric modulation of recombinant rat GluN1a/GluN2D receptor expressed in Xenopus laevis oocytes assessed as change in 30 uM glycine/0.5 uM L-glutamate-induced channel current at 30 uM by two-electrode voltage clamp method (reference value: 54 +/- 1%); type: cell-based; procedure, shortened: as §4
[24] = Fraction unbound in rat plasma at 1 uM measured after 60 mins by equilibrium dialysis based LC/MS/MS analysis; type: ADME, cell-free
[25] = Cmax in C57Bl/6 mouse at 20 mg/kg, ip by LC/MS/MS analysis; type: ADME, organism-based; parameters: dose 20 mg/kg, route intraperitoneal; details: in vivo
[26] = Half life in C57Bl/6 mouse at 20 mg/kg, ip by LC/MS/MS analysis; type: ADME, organism-based; details: in vivo
[27] = Ratio of drug level in brain to plasma in C57Bl/6 mouse at 20 mg/kg, ip by LC/MS/MS analysis; type: ADME, organism-based; details: read-out: BPR

T3 sequence (Q00959 whole entry, other chains not shown): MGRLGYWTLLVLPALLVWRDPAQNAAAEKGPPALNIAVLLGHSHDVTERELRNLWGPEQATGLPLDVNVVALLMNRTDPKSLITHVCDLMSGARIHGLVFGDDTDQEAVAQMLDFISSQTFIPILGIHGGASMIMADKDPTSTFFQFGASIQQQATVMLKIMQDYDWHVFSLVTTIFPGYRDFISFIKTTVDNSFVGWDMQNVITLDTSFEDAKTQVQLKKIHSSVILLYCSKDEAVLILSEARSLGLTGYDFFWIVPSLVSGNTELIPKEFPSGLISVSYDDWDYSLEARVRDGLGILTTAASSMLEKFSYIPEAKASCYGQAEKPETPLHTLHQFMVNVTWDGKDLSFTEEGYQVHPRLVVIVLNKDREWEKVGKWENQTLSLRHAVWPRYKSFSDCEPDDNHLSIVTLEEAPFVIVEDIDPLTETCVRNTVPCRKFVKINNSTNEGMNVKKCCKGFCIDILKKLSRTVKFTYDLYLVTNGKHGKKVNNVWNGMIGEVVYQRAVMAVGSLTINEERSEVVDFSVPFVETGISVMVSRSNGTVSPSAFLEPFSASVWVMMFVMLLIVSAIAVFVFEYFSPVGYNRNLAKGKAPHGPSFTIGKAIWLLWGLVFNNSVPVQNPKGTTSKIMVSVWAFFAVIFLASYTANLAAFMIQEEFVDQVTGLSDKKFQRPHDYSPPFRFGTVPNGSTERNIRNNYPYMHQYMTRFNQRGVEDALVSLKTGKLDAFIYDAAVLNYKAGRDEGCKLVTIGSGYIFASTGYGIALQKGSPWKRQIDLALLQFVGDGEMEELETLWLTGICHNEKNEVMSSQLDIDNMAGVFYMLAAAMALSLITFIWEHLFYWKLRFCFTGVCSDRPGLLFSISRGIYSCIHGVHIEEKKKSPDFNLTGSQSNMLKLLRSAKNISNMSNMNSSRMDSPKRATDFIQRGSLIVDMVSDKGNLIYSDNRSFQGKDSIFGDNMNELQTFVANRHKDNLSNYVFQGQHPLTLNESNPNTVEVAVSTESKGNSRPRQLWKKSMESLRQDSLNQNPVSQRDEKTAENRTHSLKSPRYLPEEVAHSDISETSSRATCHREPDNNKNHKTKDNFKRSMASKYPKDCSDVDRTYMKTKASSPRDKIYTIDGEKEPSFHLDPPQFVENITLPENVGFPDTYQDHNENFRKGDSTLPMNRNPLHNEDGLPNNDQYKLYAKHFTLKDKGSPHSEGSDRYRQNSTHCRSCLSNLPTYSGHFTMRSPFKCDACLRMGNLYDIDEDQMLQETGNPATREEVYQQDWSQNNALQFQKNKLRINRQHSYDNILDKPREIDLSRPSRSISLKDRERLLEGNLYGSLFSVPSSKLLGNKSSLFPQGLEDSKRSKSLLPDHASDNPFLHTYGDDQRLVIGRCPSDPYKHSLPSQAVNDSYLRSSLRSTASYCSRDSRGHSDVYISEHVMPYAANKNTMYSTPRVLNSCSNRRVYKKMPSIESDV
T4 sequence (Q00960 whole entry, other chains not shown): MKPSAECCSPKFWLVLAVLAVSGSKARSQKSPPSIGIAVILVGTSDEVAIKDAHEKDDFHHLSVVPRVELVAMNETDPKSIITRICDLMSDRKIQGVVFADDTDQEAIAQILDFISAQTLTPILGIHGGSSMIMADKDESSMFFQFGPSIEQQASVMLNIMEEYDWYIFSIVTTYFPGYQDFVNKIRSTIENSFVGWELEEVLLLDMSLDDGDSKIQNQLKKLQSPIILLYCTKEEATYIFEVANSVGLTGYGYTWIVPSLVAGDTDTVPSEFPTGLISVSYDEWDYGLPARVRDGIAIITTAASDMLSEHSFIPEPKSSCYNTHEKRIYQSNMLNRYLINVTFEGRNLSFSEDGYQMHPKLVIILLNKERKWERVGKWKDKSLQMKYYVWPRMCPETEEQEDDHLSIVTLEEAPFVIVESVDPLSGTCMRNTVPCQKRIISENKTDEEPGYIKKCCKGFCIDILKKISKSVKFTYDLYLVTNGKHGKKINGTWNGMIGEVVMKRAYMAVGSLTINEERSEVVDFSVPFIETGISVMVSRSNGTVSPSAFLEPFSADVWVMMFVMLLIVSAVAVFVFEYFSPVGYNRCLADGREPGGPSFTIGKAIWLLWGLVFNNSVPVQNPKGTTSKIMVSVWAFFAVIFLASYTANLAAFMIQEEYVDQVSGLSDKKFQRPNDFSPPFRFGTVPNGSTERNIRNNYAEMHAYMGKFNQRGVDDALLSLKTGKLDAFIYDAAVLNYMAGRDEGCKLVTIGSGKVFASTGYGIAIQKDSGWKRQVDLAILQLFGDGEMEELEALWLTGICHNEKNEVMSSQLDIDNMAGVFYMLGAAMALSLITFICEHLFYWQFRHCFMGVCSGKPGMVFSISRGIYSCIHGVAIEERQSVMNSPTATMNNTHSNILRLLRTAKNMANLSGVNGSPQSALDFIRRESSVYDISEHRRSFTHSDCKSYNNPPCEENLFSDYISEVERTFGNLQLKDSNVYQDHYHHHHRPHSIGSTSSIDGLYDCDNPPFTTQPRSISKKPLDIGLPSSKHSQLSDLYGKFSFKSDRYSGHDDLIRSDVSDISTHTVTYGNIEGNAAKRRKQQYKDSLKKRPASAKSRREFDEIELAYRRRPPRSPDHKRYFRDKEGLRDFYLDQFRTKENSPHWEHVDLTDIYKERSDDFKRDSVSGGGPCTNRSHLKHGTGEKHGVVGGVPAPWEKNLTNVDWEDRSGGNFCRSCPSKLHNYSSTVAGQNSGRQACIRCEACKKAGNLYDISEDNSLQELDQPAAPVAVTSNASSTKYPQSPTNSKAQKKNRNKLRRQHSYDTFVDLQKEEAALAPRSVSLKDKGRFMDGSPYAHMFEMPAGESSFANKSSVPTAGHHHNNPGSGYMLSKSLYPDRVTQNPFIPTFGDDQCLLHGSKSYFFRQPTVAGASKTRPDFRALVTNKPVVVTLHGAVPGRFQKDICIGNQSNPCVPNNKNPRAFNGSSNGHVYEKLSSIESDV

| SMILES | solubility kinetic at 0.5 h [1] | %max [2] | %max [3] | Activity [9] | Activity [10] | EC50 [11] | EC50 [12] | other results |
| --- | --- | --- | --- | --- | --- | --- | --- | --- |
| COc1ccc(OCC2c3cccn3CC(=O)N2Cc2cccc(F)c2)cc1 (stereo not given) | 74 µM (≈ 28.2 µg/mL) | 350% | 350% | Not Active | Not Active | 3160 nM | 3160 nM | Cmax [4]: 1830 nM; t1/2 [5]: 1.07 h; concentration at 0.25 h [6]: 2500 nM; concentration at 0.25 h [7]: 1830 nM; fraction unbound at 1 h, 1 µM [8]: 0.013 |
| COc1ccc(OC[C@H]2c3cccn3CC(=O)N2Cc2cccc(F)c2)cc1 | 74 µM (≈ 28.2 µg/mL) | 410% | 390% |  |  | 3160 nM | 3160 nM | %max [13]: 53%; activity at 30 µM [14]: 77%; %max [15]: 48%; %max [16]: 55%; Activity [17]: 2.5%; Activity [18]: 0.4% |
| COc1ccc(OCC2c3ccc(OC)cc3CC(=O)N2CC(F)(F)F)cc1 (stereo not given) |  | 330% | 160% | Not Active | Not Active |  |  | log(activity) [19]: > -4.5 |
| COc1ccc(OCC2c3cccn3CCN2C(=O)c2cccc(C(F)(F)F)c2)cc1 (stereo not given) | 58 µM (≈ 25 µg/mL) | 380% | 290% | Not Active | Not Active | 1580 nM | 2000 nM |  |
| COc1ccc(OCC2c3cccn3CC(=O)N2Cc2cccc(C(F)(F)F)c2)cc1 (stereo not given) | 57 µM (≈ 24.5 µg/mL) | 300% | 400% | Not Active | Not Active | 1260 nM | 1580 nM |  |
| COc1ccc(OC[C@@H]2c3cccn3CC(=O)N2Cc2cccc(F)c2)cc1 | 74 µM (≈ 28.2 µg/mL) | 100% | 88% | Not Active | Not Active |  |  | %max [20]: 45%; activity at 30 µM [21]: 85%; %max [22]: 57%; %max [23]: 72% |
| COc1ccc(OCC2c3cccn3CCN2C(=O)c2cccc(Cl)c2)cc1 (stereo not given) | 36 µM (≈ 14.3 µg/mL) | 370% | 370% | Not Active | Not Active | 2510 nM | 3160 nM |  |
| COc1ccc(OCC2c3cc(OC)c(OC)cc3CCN2C(=O)c2cccc(Cl)c2)cc1 (stereo not given) |  | 230% | 220% |  |  |  |  | fraction unbound at 1 h, 1 µM [24]: < 0.0001; Cmax [25]: 2160 nM; half-life [26]: 1.35 h; Kp [27]: 6.7; fraction unbound at 1 h, 1 µM [8]: < 0.001 |
